Reference: ChEMBL document CHEMBL2380270, “Radiosynthesis and first evaluation in mice of [(18)F]NS14490 for molecular imaging of α7 nicotinic acetylcholine receptors” (Bioorg Med Chem, 2013)

Key:
[1] = biological target: Neuronal acetylcholine receptor; alpha3/beta4 (Homo sapiens, UniProt P30926+P32297); assay: Displacement of (+/-)[3H]-epibatidine from human alpha3beta4 nAChR transfected in HEK293 cells after 90 mins by liquid scintillation counting analysis; assay type: cell-based
In short: (§1)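 Homogenates of HEK293 cells transfected with human α4β2 or α3β4 nAChR, with about 0.5 nM (±)-[3H]epibatidine and compound 10 pM–10 µM. Buffer: 50 mM Tris–HCl pH 7.4 with NaCl, KCl, MgCl2 and CaCl2. Incubated 90 min at room temperature; nonspecific binding defined with 300 µM (−)-nicotine tartrate. Filtered onto PEI-soaked GF/B, scintillation counted, triplicates; IC50 by nonlinear regression, Ki by Cheng–Prusoff.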

[2] = biological target: Neuronal acetylcholine receptor; alpha4/beta2 (Homo sapiens, UniProt P17787+P43681); assay: Displacement of (+/-)[3H]-epibatidine from human alpha4beta2 nAChR transfected in HEK293 cells after 90 mins by liquid scintillation counting analysis; assay type: cell-based; in short: as §1
Homo sapiens [3] = species on record: Homo sapiens; assay: Selectivity ratio of Ki for human alpha3beta4 nAChR to Ki for human alpha7 nAChR
[4] = biological target: T1, Neuronal acetylcholine receptor subunit alpha-7 (Homo sapiens, UniProt P36544); assay: Displacement of [3H]-methyllycaconitine from human alpha7 nAChR transfected in human SH-SY5Y cells after 240 mins by liquid scintillation counting analysis; assay type: cell-based
In short: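 Homogenates of SH-SY5Y cells transfected with human α7 nAChR, with about 0.3 nM [3H]methyllycaconitine and compound 10 pM–10 µM in Tris–HCl pH 7.4 saline buffer. Incubated 240 min at room temperature; nonspecific binding defined with 300 µM (−)-nicotine tartrate. Filtered onto PEI-soaked GF/B, washed with ice-cold Tris, scintillation counted, triplicates; Ki via Cheng–Prusoff.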

Homo sapiens [5] = species on record: Homo sapiens; assay: Selectivity ratio of Ki for human alpha4beta2 nAChR to Ki for human alpha7 nAChR
Brain [6] = assay: Biodistribution in CD1 mouse brain measured at 60 mins by autoradiographic analysis; assay type: ADME, organism-based; details: in vivo, 1 h
[7] = biological target: Neuronal acetylcholine receptor subunit alpha-7 (Rattus norvegicus, UniProt Q05941); assay: Displacement of [3H]A-585539 from rat brain alpha7 nAChR by scintillation counting analysis
Mus musculus [8] = assay: Biodistribution in CD1 mouse adrenal at 200 to 300 kBq, iv measured at 60 mins by gamma counting analysis in presence of NS6740; assay type: ADME, organism-based, Adrenal gland; details: in vivo, 1 h
In short: (§2)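 Blocking study in female CD-1 mice, n = 7 per blocker, with a matching control group. SSR180711 or NS6740 given at 10 mg kg⁻¹ ip in 0.9% saline 10 min before iv radiotracer (200–300 kBq). Organs taken at 60 min p.i., weighed and gamma-counted; uptake as % ID per g wet weight. Compared with control by two-tailed independent Student's t test.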

Urinary bladder = assay: Biodistribution in CD1 mouse bladder at 200 to 300 kBq, iv measured at 60 mins by gamma counting analysis in presence of NS6740; assay type: ADME, organism-based; details: in vivo, 1 h; in short: as §2
Femur = assay: Biodistribution in CD1 mouse femur at 200 to 300 kBq, iv measured at 60 mins by gamma counting analysis in presence of NS6740; assay type: ADME, organism-based; details: in vivo, 1 h; in short: as §2
Heart = assay: Biodistribution in CD1 mouse heart at 200 to 300 kBq, iv measured at 60 mins by gamma counting analysis in presence of NS6740; assay type: ADME, organism-based; details: in vivo, 1 h; in short: as §2
Mus musculus [9] = assay: Biodistribution in CD1 mouse thymus at 200 to 300 kBq, iv measured at 60 mins by gamma counting analysis in presence of NS6740; assay type: ADME, organism-based; details: in vivo, 1 h
In short: (§3)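 Female CD-1 mice given 200–300 kBq tracer intravenously. Animals anaesthetised for blood and urine sampling, then killed by cervical dislocation at 5, 15, 30 or 60 min (n = 3 per time; n = 7 at 60 min). Organs removed and weighed, activity gamma-counted, expressed as % injected dose per g wet weight. Blocking arm: 10 mg/kg i.p. in 0.9% saline, 10 min before tracer; two-tailed unpaired t test versus control.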

Lung = assay: Biodistribution in CD1 mouse lung at 200 to 300 kBq, iv measured at 60 mins by gamma counting analysis in presence of NS6740; assay type: ADME, organism-based; details: in vivo, 1 h
In short: (§4)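 Blocking design in female CD-1 mice, n = 7 per group. The blocker was given at 10 mg kg^-1 i.p. in 0.9% saline 10 min before i.v. 200–300 kBq [18F]radiotracer. Mice were killed at 60 min p.i. and organs weighed and gamma-counted as % ID per g wet weight. Blocked groups were compared with controls by two-tailed independent Student's t test.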

Pancreas = assay: Biodistribution in CD1 mouse pancreas at 200 to 300 kBq, iv measured at 60 mins by gamma counting analysis in presence of NS6740; assay type: ADME, organism-based; details: in vivo, 1 h; in short: as §4
Liver = assay: Biodistribution in CD1 mouse liver at 200 to 300 kBq, iv measured at 60 mins by gamma counting analysis in presence of NS6740; assay type: ADME, organism-based; details: in vivo, 1 h; in short: as §4
Brain [10] = assay: Biodistribution in CD1 mouse brain at 200 to 300 kBq, iv measured at 60 mins by gamma counting analysis in presence of NS6740; assay type: ADME, organism-based; details: in vivo, 1 h; in short: as §2
Zone of skin = assay: Biodistribution in CD1 mouse skin at 200 to 300 kBq, iv measured at 60 mins by gamma counting analysis in presence of NS6740; assay type: ADME, organism-based; details: in vivo, 1 h; in short: as §4
[11] = Biodistribution in CD1 mouse urine at 200 to 300 kBq, iv measured at 60 mins by gamma counting analysis in presence of NS6740; assay type: ADME, organism-based; details: in vivo, 1 h; in short: as §3
Mus musculus [12] = assay: Biodistribution in CD1 mouse small intestine at 200 to 300 kBq, iv measured at 60 mins by gamma counting analysis in presence of NS6740; assay type: ADME, organism-based; details: in vivo, 1 h; in short: as §4
Muscle tissue = assay: Biodistribution in CD1 mouse muscle at 200 to 300 kBq, iv measured at 60 mins by gamma counting analysis in presence of NS6740; assay type: ADME, organism-based; details: in vivo, 1 h; in short: as §4
Blood = assay: Biodistribution in CD1 mouse blood at 200 to 300 kBq, iv measured at 60 mins by gamma counting analysis in presence of NS6740; assay type: ADME, organism-based; details: in vivo, 1 h; in short: as §2
Kidney = assay: Biodistribution in CD1 mouse kidney at 200 to 300 kBq, iv measured at 60 mins by gamma counting analysis in presence of NS6740; assay type: ADME, organism-based; details: in vivo, 1 h; in short: as §2
Stomach = assay: Biodistribution in CD1 mouse stomach at 200 to 300 kBq, iv measured at 60 mins by gamma counting analysis in presence of NS6740; assay type: ADME, organism-based; details: in vivo, 1 h; in short: as §4
Mus musculus [13] = assay: Biodistribution in CD1 mouse large intestine at 200 to 300 kBq, iv measured at 60 mins by gamma counting analysis in presence of NS6740; assay type: ADME, organism-based; details: in vivo, 1 h; in short: as §2
Spleen = assay: Biodistribution in CD1 mouse spleen at 200 to 300 kBq, iv measured at 60 mins by gamma counting analysis in presence of NS6740; assay type: ADME, organism-based; details: in vivo, 1 h; in short: as §4
[14] = biological target: T1, Neuronal acetylcholine receptor subunit alpha-7; assay: Binding affinity to alpha7 nAChR (unknown origin)
In short: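 Radioligand competition on homogenates of SH-SY5Y cells transfected with human α7 nAChR. [³H]methyllycaconitine at about 0.3 nM working concentration, test ligand in serial dilution 10 pM–10 µM. Buffer 50 mM Tris–HCl pH 7.4 with 120 mM NaCl, 5 mM KCl, 2.5 mM MgCl₂, 1 mM CaCl₂. Nonspecific binding defined with 300 µM (−)-nicotine tartrate. Incubated 240 min at room temperature, then filtered on PEI-soaked GF/B and counted by scintillation. Run in triplicate; IC50 by non-linear regression, Ki by Cheng–Prusoff.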

[15] = n-Octanol-PBS distribution coefficient, log D of the compound at pH 7.2 after 30 mins by shake-flask method; assay type: physicochemical
[16] = Stability of the compound in PBS buffer assessed as compound remaining at pH 7.2 measured at 5 mins by radio-TLC analysis; assay type: physicochemical; details: read-out: Stability
In short: (§5)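 Tracer formulated in isotonic saline, then diluted 1:20 into 50 mM Tris–HCl (pH 6.7) or PBS (pH 7.2). Stirred at 40 °C for up to 2 h, sampled at 5, 10, 30, 60, 90 and 120 min, and analysed by radio-TLC for intact tracer.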

[17] = Stability of the compound in PBS buffer assessed as compound remaining at pH 7.2 measured up to 2 hrs by radio-TLC analysis; assay type: physicochemical; details: read-out: Stability; in short: as §5
[18] = Ratio of drug level in brain to plasma in CD1 mouse at 200 to 300 kBq, iv measured at 5 mins; assay type: ADME, organism-based; details: read-out: BPR
In short: (§6)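 Female CD-1 mice injected intravenously with 200–300 kBq tracer. Animals killed at 5, 15, 30 and 60 min (n = 3; n = 7 at 60 min). Brain and plasma activity gamma-counted as % ID/g wet weight, and the brain-to-plasma ratio taken from these values.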

[19] = Cyclohexane-PBS distribution coefficient, log D of the compound at pH 7.2 after 30 mins by shake-flask method; assay type: physicochemical; details: pH 7.2, 0.5 h
[20] = Stability of the compound in Tris-HCl buffer assessed as compound remaining at pH 6.7 measured at 5 mins by radio-TLC analysis; assay type: physicochemical; details: read-out: Stability; in short: as §5
[21] = Ratio of drug level in brain to plasma in CD1 mouse at 200 to 300 kBq, iv measured at 60 mins; assay type: ADME, organism-based; details: read-out: BPR; in short: as §6
[22] = Stability of the compound in Tris-HCl buffer assessed as compound remaining at pH 6.7 measured up to 2 hrs by radio-TLC analysis; assay type: physicochemical; details: read-out: Stability; in short: as §5
[23] = Ratio of drug level in brain to plasma in CD1 mouse at 200 to 300 kBq, iv measured at 30 mins; assay type: ADME, organism-based; details: read-out: BPR; in short: as §6
[24] = Ratio of drug level in brain to plasma in CD1 mouse at 200 to 300 kBq, iv measured at 15 mins; assay type: ADME, organism-based; details: read-out: BPR; in short: as §6

T1 sequence (P36544 whole entry): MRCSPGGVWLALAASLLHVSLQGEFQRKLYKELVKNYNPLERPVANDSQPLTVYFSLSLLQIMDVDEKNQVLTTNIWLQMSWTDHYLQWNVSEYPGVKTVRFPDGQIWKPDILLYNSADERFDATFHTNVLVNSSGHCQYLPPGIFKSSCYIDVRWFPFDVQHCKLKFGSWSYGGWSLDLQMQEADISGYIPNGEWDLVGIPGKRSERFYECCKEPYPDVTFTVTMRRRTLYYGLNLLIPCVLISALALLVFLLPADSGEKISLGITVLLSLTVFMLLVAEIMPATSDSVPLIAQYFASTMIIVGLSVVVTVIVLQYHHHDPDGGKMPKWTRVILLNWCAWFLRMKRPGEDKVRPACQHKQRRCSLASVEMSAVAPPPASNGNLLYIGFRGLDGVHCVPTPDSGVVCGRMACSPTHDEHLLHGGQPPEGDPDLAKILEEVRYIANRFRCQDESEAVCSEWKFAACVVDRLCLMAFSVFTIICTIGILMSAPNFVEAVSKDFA
Sequence of Neuronal acetylcholine receptor subunit alpha-7 (Rattus norvegicus, UniProt Q05941) (Q05941 whole entry): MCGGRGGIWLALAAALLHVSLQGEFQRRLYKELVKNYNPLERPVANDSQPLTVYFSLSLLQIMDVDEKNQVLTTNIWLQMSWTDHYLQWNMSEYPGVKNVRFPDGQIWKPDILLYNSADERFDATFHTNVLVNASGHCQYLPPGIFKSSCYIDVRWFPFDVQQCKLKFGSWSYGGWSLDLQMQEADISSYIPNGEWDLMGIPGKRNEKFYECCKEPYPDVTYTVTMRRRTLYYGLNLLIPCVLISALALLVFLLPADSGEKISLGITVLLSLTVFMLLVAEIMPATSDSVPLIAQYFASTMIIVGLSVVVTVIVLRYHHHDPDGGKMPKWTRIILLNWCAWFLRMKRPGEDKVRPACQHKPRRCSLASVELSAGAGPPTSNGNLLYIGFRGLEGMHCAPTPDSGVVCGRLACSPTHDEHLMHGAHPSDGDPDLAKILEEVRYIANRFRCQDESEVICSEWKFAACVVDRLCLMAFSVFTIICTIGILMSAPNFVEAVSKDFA
Sequence of Neuronal acetylcholine receptor; alpha4/beta2 (P17787 whole entry): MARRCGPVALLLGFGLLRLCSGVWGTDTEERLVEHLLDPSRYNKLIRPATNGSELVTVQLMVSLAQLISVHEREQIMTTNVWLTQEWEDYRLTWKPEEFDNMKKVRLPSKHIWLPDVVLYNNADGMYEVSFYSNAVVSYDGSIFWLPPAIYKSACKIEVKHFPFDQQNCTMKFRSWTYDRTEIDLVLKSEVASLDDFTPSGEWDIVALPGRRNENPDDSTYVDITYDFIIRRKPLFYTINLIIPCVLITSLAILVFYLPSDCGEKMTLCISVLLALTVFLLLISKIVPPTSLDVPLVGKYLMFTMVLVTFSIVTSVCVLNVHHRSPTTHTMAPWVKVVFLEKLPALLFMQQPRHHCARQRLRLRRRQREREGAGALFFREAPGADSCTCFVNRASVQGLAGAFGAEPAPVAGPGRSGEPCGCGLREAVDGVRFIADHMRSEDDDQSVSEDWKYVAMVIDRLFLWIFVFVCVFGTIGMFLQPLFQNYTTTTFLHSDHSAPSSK
Sequence of Neuronal acetylcholine receptor; alpha4/beta2 (P43681 whole entry): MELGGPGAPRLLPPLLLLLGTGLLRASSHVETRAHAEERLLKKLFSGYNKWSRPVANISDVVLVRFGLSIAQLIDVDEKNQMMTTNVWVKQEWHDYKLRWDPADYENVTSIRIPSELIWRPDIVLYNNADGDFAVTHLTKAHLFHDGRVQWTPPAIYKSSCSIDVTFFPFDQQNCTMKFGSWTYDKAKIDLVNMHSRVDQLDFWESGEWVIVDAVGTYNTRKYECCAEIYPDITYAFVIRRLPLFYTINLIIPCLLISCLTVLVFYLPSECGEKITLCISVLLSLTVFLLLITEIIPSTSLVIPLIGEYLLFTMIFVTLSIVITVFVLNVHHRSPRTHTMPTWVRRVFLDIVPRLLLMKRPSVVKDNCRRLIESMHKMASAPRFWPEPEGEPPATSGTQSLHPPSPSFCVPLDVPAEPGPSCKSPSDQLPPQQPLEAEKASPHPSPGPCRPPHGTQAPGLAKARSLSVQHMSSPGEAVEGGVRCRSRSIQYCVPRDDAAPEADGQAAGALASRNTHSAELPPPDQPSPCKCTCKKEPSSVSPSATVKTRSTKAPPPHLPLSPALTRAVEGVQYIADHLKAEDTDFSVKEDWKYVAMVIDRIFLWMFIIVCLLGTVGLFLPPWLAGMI
Sequence of Neuronal acetylcholine receptor; alpha3/beta4 (P30926 whole entry): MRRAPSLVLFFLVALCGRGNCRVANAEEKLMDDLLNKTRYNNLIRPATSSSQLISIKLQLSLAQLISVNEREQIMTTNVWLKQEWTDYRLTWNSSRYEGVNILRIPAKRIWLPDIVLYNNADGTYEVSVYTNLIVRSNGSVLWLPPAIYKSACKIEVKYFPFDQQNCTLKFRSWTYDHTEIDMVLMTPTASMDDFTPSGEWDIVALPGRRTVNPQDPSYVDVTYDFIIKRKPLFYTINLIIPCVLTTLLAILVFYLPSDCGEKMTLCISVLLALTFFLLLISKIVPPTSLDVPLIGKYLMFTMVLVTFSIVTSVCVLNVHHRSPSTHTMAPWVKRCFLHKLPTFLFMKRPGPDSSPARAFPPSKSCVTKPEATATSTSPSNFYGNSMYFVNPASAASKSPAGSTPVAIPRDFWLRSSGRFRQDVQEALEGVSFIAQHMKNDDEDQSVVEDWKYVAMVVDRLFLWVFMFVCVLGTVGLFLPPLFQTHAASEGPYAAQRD
Sequence of Neuronal acetylcholine receptor; alpha3/beta4 (P32297 whole entry): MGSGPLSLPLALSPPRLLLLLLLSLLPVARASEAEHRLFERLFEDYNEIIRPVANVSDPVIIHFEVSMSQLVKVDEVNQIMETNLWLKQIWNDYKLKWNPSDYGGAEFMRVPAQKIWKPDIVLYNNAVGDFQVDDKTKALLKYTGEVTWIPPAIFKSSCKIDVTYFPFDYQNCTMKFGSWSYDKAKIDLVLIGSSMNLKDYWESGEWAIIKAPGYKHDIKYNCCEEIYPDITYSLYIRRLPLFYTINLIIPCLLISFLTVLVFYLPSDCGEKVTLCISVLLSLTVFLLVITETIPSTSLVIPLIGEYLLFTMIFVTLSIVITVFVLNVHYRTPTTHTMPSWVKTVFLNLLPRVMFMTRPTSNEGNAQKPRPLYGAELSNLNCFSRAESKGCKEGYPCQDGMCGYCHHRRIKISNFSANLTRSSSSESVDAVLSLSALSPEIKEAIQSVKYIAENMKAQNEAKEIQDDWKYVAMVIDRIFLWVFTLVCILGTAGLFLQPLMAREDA

Structure (SMILES): FCCn1ccc2ccc(-c3nnc(N4CCN5CCC4CC5)o3)cc21
- Ki [1]: 102 nM
- Ki [2]: > 1000 nM
- Ratio Ki (Homo sapiens [3]): 40.8
- Ki [4]: 2.5 nM
- Ratio Ki (Homo sapiens [5]): > 400

Structure (SMILES): [18F]c1ccc(-c2nnc(N3CCN4CCC3CC4)o2)cc1
- Drug uptake (Brain [6]): 1.73 % ID/g

Structure (SMILES): O=C(c1ccc(-c2cccc(C(F)(F)F)c2)o1)N1CCN2CCC1CC2
- Ki [7]: 1.1 nM
- Drug uptake (Mus musculus [8]): 2.51 % ID/g
- Drug uptake (Urinary bladder): 1.45 % ID/g
- Drug uptake (Femur): 1.49 % ID/g
- Drug uptake (Heart): 1.77 % ID/g
- Drug uptake (Mus musculus [9]): 2.25 % ID/g
- Drug uptake (Lung): 4.56 % ID/g
- Drug uptake (Pancreas): 3.04 % ID/g
- Drug uptake (Liver): 6.67 % ID/g
- Drug uptake (Brain [10]): 0.14 % ID/g
- Drug uptake (Zone of skin): 1.7 % ID/g
- Drug uptake [11]: 218 % ID/g
- Drug uptake (Mus musculus [12]): 15.3 % ID/g
- Drug uptake (Muscle tissue): 1.05 % ID/g
- Drug uptake (Blood): 0.75 % ID/g
- Drug uptake (Kidney): 11.7 % ID/g
- Drug uptake (Stomach): 9.71 % ID/g
- Drug uptake (Mus musculus [13]): 5.11 % ID/g
- Drug uptake (Spleen): 6.57 % ID/g

Structure (SMILES): Fc1ccc(-c2nnc(N3CCN4CCC3CC4)o2)cc1
- Ki [14]: 11.6 nM

Structure (SMILES): [18F]CCn1ccc2ccc(-c3nnc(N4CCN5CCC4CC5)o3)cc21
- logD at 0.5 h [15]: 1.11
- remaining at 5 min [16]: 98%
- remaining at 2 h [17]: ≥ 97%
- Kp at 5 min [18]: 0.11
- logD [19]: -2.05
- remaining at 5 min [20]: 98%
- Kp at 1 h [21]: 0.26
- remaining at 2 h [22]: ≥ 97%
- Kp at 0.5 h [23]: 0.19
- Kp at 0.25 h [24]: 0.18
